FAK blocker = FAK kinase inhibitors, primary screen, biochemical | Focal adhesion kinase 1 (Homo sapiens), Q05397 | biochemical FAK kinase activity assay | inhibition, %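 (tested at 7 µM)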 | 97,000 compounds, 0.84% hits | AID 727, 2007; in the data active means inhibition above about 19%
HUVEC tox IL1B = cytotoxicity in IL-1B stimulated HUVEC, primary screen, cytotoxicity control for IL-1B NFkB translocation project, imaging, Hoechst nuclear count, IL-1B stimulus; HUVEC cell count loss; 94,000 compounds, 0.41% hits; cell count reduction, % at 2 µM;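 active means cell count reduction more than 3 SD above the screen-wide mean, cut at about 70% in these data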
Rev-RRE block = HIV-1 Rev-RRE binding inhibitors, primary screen, biochemical, FRET, protein-RNA interaction; P05866; Rev peptide-RRE RNA binding; inhibition, % at 8 µM; 97,000 compounds, 0.79% hits; AID 704, 2007;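 active means inhibition above the screen-wide mean plus 3 SD, cut at about 35% in these data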
Target sequence (P05866 whole entry, looked up): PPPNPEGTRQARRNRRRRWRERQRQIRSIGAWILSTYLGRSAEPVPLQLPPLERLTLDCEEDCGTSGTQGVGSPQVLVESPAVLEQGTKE
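Assay system: labelled RRE RNA duplex and labelled Rev peptide / Medium: HEPES pH 7.5 salt buffer with EDTA / Reagent: labelled Rev peptide / Schedule: 5 + 15 min at 25 °C / Signal: FRET, excitation 480 nm, emission 540 nm donor and 671 nm acceptor / Benchmarks: DMSO and neomycin B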
NFkB transloc pot = enhancers of NFkB p65 translocation in HUVEC – imaging, IL-1B stimulus, high-content imaging, primary screen; HUVEC IL-1B NFkB p65 nuclear translocation imaging; activation, % at 2 µM; 94,000 compounds, 0.3% hits;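 active means activation above 40%, about the mean plus 3 SD, also judged a hit on visual image review; inconclusive means activation above 40% but not a hit on visual review; inactive means activation not above 40% and no visual hit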;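 further: percent activation is computed from the nuclear over cytoplasmic p65 intensity ratio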
IL1B NFkB inh = inhibitors of IL-1B driven NFkB p65 nuclear import, primary screen, imaging, HUVEC, IL-1B stimulus, high-content imaging; HUVEC IL-1B NFkB p65 nuclear translocation imaging; 94,000 compounds, 0.43% hits; inhibition, % at 2 µM;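 active means inhibition above about 30% together with a positive call from visual inspection of the well image, limit read from the data; inconclusive means inhibition above a set limit but visual check negative; inactive means inhibition not above a set limit, visual check negative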;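 further: nuclear over cytoplasmic p65 intensity ratio measured by imaging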
Measles CPE = compounds protecting cells from measles virus cytopathic effect, primary screen, measles RdRp inhibitor project, single point, MLSMR library, absorbance; protection (pct of control), % at 4 µM; Measles virus-infected cells, CPE protection; 140,000 compounds, 1.5% hits; in the data active means protection mostly above about 24%, no sharp cut-off; inactive means mostly below about 26%
Of the large screens only hits and unclear results are named; the others gave an inactive call; [ ] = another dose, or the depositor's remark. Only some compounds are listed: those with a hit (about 3.3% of all), similar ones and a draw of the others.

CC(C)[C@H](NC(=O)NCCc1ccc(F)cc1)C(=O)O	Measles CPE 78
Nc1c([N+](=O)[O-])cnnc1-c1ccccc1	none (no result: FAK blocker, HUVEC tox IL1B, Rev-RRE block, NFkB transloc pot, IL1B NFkB inh)
COc1ccc(C(c2nnnn2C2CCCCC2)N2CCN(c3ccc(OC)cc3)CC2)cc1 (stereo not given)	NFkB transloc pot 57
CCCOc1ccc(C2NC(=S)NC(C)=C2C(=O)c2ccccc2)cc1OC (stereo not given)	none (no result: FAK blocker, HUVEC tox IL1B, Rev-RRE block, NFkB transloc pot, IL1B NFkB inh)
CC(C)(C)c1ccc(C(=O)Nc2cccc3c(=O)[nH][nH]c(=O)c23)cc1	none (no result: FAK blocker, HUVEC tox IL1B, Rev-RRE block, NFkB transloc pot, IL1B NFkB inh)
COc1ccccc1OCC(=O)Sc1ccc(C)cc1	none
Cc1ccc(-n2cnc3cc(NCc4cccs4)ccc32)cc1	none
O=C(O)C1CCCN(S(=O)(=O)c2ccc(Cl)s2)C1 (stereo not given)	NFkB transloc pot inconclusive
O=C(C1CCCN(S(=O)(=O)c2ccc(Br)s2)C1)N1CCCCCC1 (stereo not given)	IL1B NFkB inh 33
Cc1ccc(-n2c(SCC(=O)N3CC(=O)Nc4ccccc43)nc3ccccc3c2=O)cc1	Measles CPE 33 (no result: FAK blocker, HUVEC tox IL1B, Rev-RRE block, NFkB transloc pot, IL1B NFkB inh)
CCOC(=O)Cc1csc(NC(=S)NC(=O)c2ccccc2C)n1	IL1B NFkB inh 50
Cc1ccc(OCC(=O)Sc2ccc(C)cc2)cc1	Measles CPE 38
Cc1cc(C)c(S(=O)(=O)Nc2ccc3c4c(cccc24)CC3)c(C)c1	IL1B NFkB inh 42
CC(=O)CCN1CCOCC1	Measles CPE 94
COCCNC(=O)c1c(N)n(-c2ccccc2)c2nc3ccccc3nc12	none
CCn1c(SCc2ccccc2)nnc1-c1ccc(S(=O)(=O)N2CCCCC2)cc1	none
O=C(CCC(=O)Nc1nnc(C2CCCCC2)s1)NCC1CCCO1 (stereo not given)	Measles CPE 65
CCn1cc(/C=C(/C#N)S(=O)(=O)c2ccccc2)cn1	none
O=C(CSc1nc(-c2ccccc2)c(-c2ccccc2)[nH]1)N1CCN(S(=O)(=O)c2ccccc2)CC1	Measles CPE 28
O=C(C1CC(c2ccc(F)cc2)=NO1)N1CCc2ccccc2C1 (stereo not given)	none
Cc1ccc2nsnc2c1S(=O)(=O)NCc1cccnc1	Measles CPE 39
Cc1cccc(N2CCN(C(=O)COc3cccc4c3OC(C)(C)C4)CC2)c1C	none (no result: FAK blocker, HUVEC tox IL1B, Rev-RRE block, NFkB transloc pot, IL1B NFkB inh)
COc1ccccc1NS(=O)(=O)c1cc(Cl)ccc1OC	none (no result: FAK blocker, HUVEC tox IL1B, Rev-RRE block, NFkB transloc pot, IL1B NFkB inh)
CCOC(=O)Cc1nnc(NC(=O)COc2ccc(OC)cc2)s1	Measles CPE 23
CCOc1ccc2c(c1)C(c1ccc(C)cc1)=NNC(c1ccc(OC)cc1)=N2	none
COc1ccc(N2CCN(C(=O)CSc3nnc4c(C)cc5cc(C)ccc5n34)CC2)cc1	HUVEC tox IL1B 92
CCC(=O)N(C)CCc1cc2c(c(OC)c1/C=N/NC(=O)c1ccc(Br)cc1)OCO2	none (no result: FAK blocker, HUVEC tox IL1B, Rev-RRE block, NFkB transloc pot, IL1B NFkB inh)
Cc1cc(NC(=S)NC(=O)C2CC2)ccc1Br	none (no result: FAK blocker, HUVEC tox IL1B, Rev-RRE block, NFkB transloc pot, IL1B NFkB inh)
O=C1C2CC=CCC2C(=O)N1c1ccc(NCCc2ccc(O)cc2)c([N+](=O)[O-])c1 (stereo not given)	none (no result: FAK blocker, HUVEC tox IL1B, Rev-RRE block, NFkB transloc pot, IL1B NFkB inh)
O=C(COc1cccnc1[N+](=O)[O-])Nc1ccc2c(c1)OC(F)(F)O2	none (no result: FAK blocker, HUVEC tox IL1B, Rev-RRE block, NFkB transloc pot, IL1B NFkB inh)
O=C(NCCc1ccccn1)c1cc(-c2ccccc2Cl)nc2ccccc12	none (no result: FAK blocker, HUVEC tox IL1B, Rev-RRE block, NFkB transloc pot, IL1B NFkB inh)
CC(C)(C)c1nc[nH]c(=O)c1Br	none (no result: FAK blocker, HUVEC tox IL1B, Rev-RRE block, NFkB transloc pot, IL1B NFkB inh)
CCn1c(COc2cccc(C)c2C)nnc1SCC(=O)N1CCN(c2ccc(OC)cc2)CC1	none
O=C(Oc1ccc([N+](=O)[O-])cc1)c1cncc(Br)c1	none (no result: FAK blocker, HUVEC tox IL1B, Rev-RRE block, NFkB transloc pot, IL1B NFkB inh)
COc1ccc(C2=NOC(C(=O)NCCN3CCOCC3)C2)cc1 (stereo not given)	none
CCCCc1ccc(Nc2ncnc3nc[nH]c23)cc1	none
COc1ccc(N(C)C(=O)c2onc3c2CCCC3)cc1	none (no result: FAK blocker, HUVEC tox IL1B, Rev-RRE block, NFkB transloc pot, IL1B NFkB inh)
Cc1ccc(O)c(-c2cc(C(=O)NCc3ccc4c(c3)OCO4)[nH]n2)c1	Measles CPE 29 (no result: FAK blocker, HUVEC tox IL1B, Rev-RRE block, NFkB transloc pot, IL1B NFkB inh)
O=C(Nc1nc(COc2ccccc2)cs1)c1ccccc1F	none (no result: FAK blocker, HUVEC tox IL1B, Rev-RRE block, NFkB transloc pot, IL1B NFkB inh)
CC(=O)Nc1ccc(-c2csc(NC(=O)CCCc3cccs3)n2)cc1	Measles CPE 110 (no result: FAK blocker, HUVEC tox IL1B, Rev-RRE block, NFkB transloc pot, IL1B NFkB inh)
c1ccc(-c2nc(CSc3n[nH]c(-c4cccs4)n3)cs2)cc1	none
COc1ccc([N+](=O)[O-])cc1NC(=O)C(C)Sc1nc(-c2ccccc2)cs1 (stereo not given)	none (no result: FAK blocker, HUVEC tox IL1B, Rev-RRE block, NFkB transloc pot, IL1B NFkB inh)
CCOc1cc(S(=O)(=O)NCCc2cccc(C)c2)c(OCC)cc1-n1cnnn1	IL1B NFkB inh 35
CC1CCc2nc(N)c(C#N)c(-c3cccnc3)c2C1 (stereo not given)	Measles CPE 76
CCOC(=O)Cc1csc(NC(=O)c2csc(C)c2)n1	none
Cc1ccc(N)c2c1OCCC2=O	none (no result: FAK blocker, HUVEC tox IL1B, Rev-RRE block, NFkB transloc pot, IL1B NFkB inh)
Cc1cc(C(=O)CN2C(=O)NC3(CCCc4sccc43)C2=O)c(C)n1-c1ccc(Cl)cc1 (stereo not given)	Measles CPE 39 (no result: FAK blocker, HUVEC tox IL1B, Rev-RRE block, NFkB transloc pot, IL1B NFkB inh)
COc1ccc(NC(=O)c2cccnc2Sc2ccccc2)c(OC)c1	none (no result: FAK blocker, HUVEC tox IL1B, Rev-RRE block, NFkB transloc pot, IL1B NFkB inh)
O=C(CNc1cc(S(=O)(=O)N2CCCC2)ccc1OCC(F)(F)F)Nc1ccc(SC(F)F)cc1	none (no result: FAK blocker, HUVEC tox IL1B, Rev-RRE block, NFkB transloc pot, IL1B NFkB inh)
Cc1nc2c(n1O)CCC/C2=N\O	NFkB transloc pot 49
O=C(NN1C(=O)c2ccccc2C1=O)C1C2CCCCC21 (stereo not given)	none (no result: FAK blocker, HUVEC tox IL1B, Rev-RRE block, NFkB transloc pot, IL1B NFkB inh)
COc1cc(NC(=S)NCCCN2CCOCC2)cc(OC)c1	none (no result: FAK blocker, HUVEC tox IL1B, Rev-RRE block, NFkB transloc pot, IL1B NFkB inh)
CCOC(=O)Cc1csc(NC(=O)c2sc3nc4c(C)cc(C)cc4cc3c2N)n1	Rev-RRE block 107[fluorescence artefact?]
O=C(NC(c1ccccc1)c1ccccc1)c1cccc(S(=O)(=O)NCc2ccccc2)c1	none (no result: FAK blocker, HUVEC tox IL1B, Rev-RRE block, NFkB transloc pot, IL1B NFkB inh)
Cc1ccc(C(=O)C(c2ccccc2)N2Cc3ccccc3C2=N)cc1 (stereo not given)	none (no result: FAK blocker, HUVEC tox IL1B, Rev-RRE block, NFkB transloc pot, IL1B NFkB inh)
C/C(=N/OCO/N=C(/C)c1ccc(F)cc1)c1ccc(F)cc1	Measles CPE 29 (no result: FAK blocker, HUVEC tox IL1B, Rev-RRE block, NFkB transloc pot, IL1B NFkB inh)
CSc1nsc(/C=C/Nc2ccc(C)cc2)c1C#N	Rev-RRE block 58
C=CCC(NCc1ccco1)c1ccc(OC)cc1OC (stereo not given)	IL1B NFkB inh 58
Cc1ccc(N2C(=N)/C(=C3/Nc4ccccc4S3)C(c3ccccc3)C2=O)cc1 (stereo not given)	none (no result: FAK blocker, HUVEC tox IL1B, Rev-RRE block, NFkB transloc pot, IL1B NFkB inh)
COC(=O)c1cc2c(-c3ccccc3)cc3ccccn3c-2c1C(=O)OC	Measles CPE 79
Cc1ccc(Cl)cc1N1CCN(C(=O)COc2ccc(S(=O)(=O)NC(C)C)cc2)CC1	Measles CPE 56
Cc1ccc(S(=O)(=O)N[C@H](C(=O)Oc2ccc3c(C(F)(F)F)cc(=O)oc3c2)c2ccccc2)cc1	Rev-RRE block 58

Screening results (PubChem BioAssay)
